Active and inactive are the calls of the source. The calls are words filed in the database; no cut-off is given here.
Columns and labels:
Mus musculus [1] = assay: Antiinflammatory activity in oxazolone-induced Balb/c mouse model of atopic dermatitis assessed as reduction of hyperplasia at 50 mg/kg, po BID administered 30 mins prior to oxazolone challenge for 3 weeks by hematoxylin and eosin staining based histopathological analysis; format: functional, organism-based
[2] = Cmax in ICR mouse at 50 mg/kg, po measured upto 24 hrs by LC-MS/MS analysis; format: ADME, organism-based; set-up: route oral, dose 50 mg/kg, time <=24; conditions: in vivo
Outline: (§1)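 Female ICR mice, n=3 per group, given test compound orally. Blood sampled at 0.5, 1, 2, 4, 7 and 24 h post dose; plasma levels quantified by LC-MS/MS. Parameters from non-compartmental analysis.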

[3] = Protein binding in human plasma; format: ADME, cell-free; conditions: read-out: PPB (converted)
Mus musculus [4] = assay: Anti-pruritus activity in ICR mouse with histamine-induced itching assessed as reduction of scratching bouts at 10 mg/kg, po administered 30 mins prior to histamine challenge and measured upto 20 mins; format: functional; set-up: scale not given: the % may be the effect or the level left; conditions: time 50 min
Outline: (§2)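 Female ICR mice (n=8-10 per group), back skin clipped 24 h before. Oral dose in 20% hydroxypropyl-β-cyclodextrin given 30 min before intradermal pruritogen in saline: histamine 300 nmol, substance P 100 nmol or C48/80 100 µg. Scratching bouts counted from video for 20 min after injection. Mean ± S.E.M., Student's t-test.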

[5] = target: Histamine H1 receptor (Homo sapiens) (UniProt P35367); assay: Displacement of [3H]pyrilamine from recombinant human histamine H1 receptor after 60 mins by scintillation counting analysis
Mus musculus [6] = assay: Anti-pruritus activity in ICR mouse with substance P-induced itching assessed as reduction of scratching bouts at 50 mg/kg, po administered 30 mins prior to […] and measured upto 20 mins; format: functional, organism-based; conditions: time 50.0 min; outline: as §2
Mus musculus [7] = assay: Antiinflammatory activity in oxazolone-induced Balb/c mouse model of atopic dermatitis assessed as reduction of epidermal thicken in skin lesions at 50 mg/kg, po BID administered 30 mins prior to oxazolone challenge for 3 weeks by hematoxylin and eosin staining based histopathological analysis; format: functional, organism-based
Outline: (§3)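 Female BALB/c mice (n=8), abdomen shaved. Sensitized on day 0 with topical 1% oxazolone (50 µL) in acetone/corn oil 4:1. From day 7, right ear challenged with 0.2% oxazolone (25 µL) 3 times weekly; left ear got vehicle. Oral dosing twice daily, 30 min before challenge, for 3 weeks. Scratching counted for 1 h after challenge on day 25. Ear thickness measured; ear fixed in 4% paraformaldehyde, 3 µm paraffin sections stained with H&E for epidermal thickness. Mean ± S.E.M., t-test.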

[8] = Tmax in ICR mouse at 2 mg/kg, po measured upto 24 hrs by LC-MS/MS analysis; format: ADME, organism-based; conditions: in vivo; outline: as §1
[9] = Cmax in ICR mouse at 10 mg/kg, po measured upto 24 hrs by LC-MS/MS analysis; format: ADME, organism-based; set-up: route oral, dose 10 mg/kg, time <=24; conditions: in vivo; outline: as §1
Histamine H4 receptor [10] = target: T1, Histamine H4 receptor (Mus musculus, UniProt Q91ZY2); assay: Displacement of [3H]-histamine from recombinant mouse histamine H4 receptor expressed in CHO-K1 cell membranes measured after 30 mins by microbeta scintillation counting method; set-up: species or system Cell membrane
T1 sequence (Q91ZY2 whole entry): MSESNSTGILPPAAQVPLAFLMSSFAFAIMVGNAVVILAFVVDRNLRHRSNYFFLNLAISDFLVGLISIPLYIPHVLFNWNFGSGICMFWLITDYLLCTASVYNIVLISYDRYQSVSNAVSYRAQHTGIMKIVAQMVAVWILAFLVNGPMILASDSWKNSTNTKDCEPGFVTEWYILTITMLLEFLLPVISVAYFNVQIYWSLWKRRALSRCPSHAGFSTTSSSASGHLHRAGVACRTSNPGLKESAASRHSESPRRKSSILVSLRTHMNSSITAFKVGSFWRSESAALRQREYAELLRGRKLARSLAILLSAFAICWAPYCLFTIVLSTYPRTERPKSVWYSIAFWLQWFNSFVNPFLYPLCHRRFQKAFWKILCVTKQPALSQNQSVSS
Outline: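 Competitive binding on CHO-K1 membranes expressing human H3R ([3H]Nα-methylhistamine) or mouse H4R ([3H]histamine). Run in 50 mM Tris-HCl pH 7.4 for 30 min at 27 °C, then filtered onto 0.5% PEI-treated glass fiber and washed three times with ice-cold buffer. Bound radioactivity read by liquid scintillation counting.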

Mus musculus [11] = assay: Anti-pruritus activity in ICR mouse with histamine-induced itching assessed as free plasma concentration causing 50% reduction of scratching bouts at 10 mg/kg, po administered 30 mins prior to histamine challenge and measured upto 20 mins; format: functional; conditions: time 50 min
Outline: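 Female ICR mice, oral dose in 20% hydroxypropyl-β-cyclodextrin 30 min before intradermal histamine (300 nmol). Scratching bouts counted over 20 min from video. Free plasma concentration at Tmax was plotted against the scratching response.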

Histamine H4 receptor [12] = target: T1, Histamine H4 receptor; assay: Antagonist activity at recombinant mouse histamine H4 receptor expressed in CHO-K1 cells assessed as inhibition of R-alpha-methylhistamine induced stimulation of [35S]-GTPgammaS binding by scintillation proximity assay; format: functional, cell membranes, Cell membrane
Outline: (§4)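 GTPγ35S binding on recombinant mouse H4R, run by an outside contractor. R-α-methylhistamine served as reference agonist and thioperamide as reference antagonist.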

[13] = Cmax in ICR mouse at 2 mg/kg, po measured upto 24 hrs by LC-MS/MS analysis; format: ADME, organism-based; set-up: route oral, dose 2 mg/kg, time <=24; conditions: in vivo; outline: as §1
Histamine H4 receptor [14] = target: T2, Histamine H4 receptor (Homo sapiens, UniProt Q9H3N8); assay: Antagonist activity at recombinant human histamine H4 receptor expressed in CHO-K1 cells assessed as inhibition of R-alpha-methylhistamine induced stimulation of [35S]-GTPgammaS binding by scintillation proximity assay; format: functional, cell membranes, Cell membrane
Outline: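 Functional [35S]GTPγS binding on recombinant human H4R. Antagonism was measured against the reference agonist R-α-methylhistamine, with JNJ10191584 as the reference antagonist. Run by a contract lab.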

Mus musculus [15] = assay: Anti-pruritus activity in ICR mouse with C48/80-induced itching assessed as reduction of scratching bouts at 50 mg/kg, po administered 30 mins prior to […] and measured upto 20 mins; format: functional, organism-based; conditions: time 50.0 min; outline: as §2
[16] = target: Histamine H2 receptor (Homo sapiens) (UniProt P25021); assay: Displacement of [125I]-aminopotentidine from recombinant human histamine H2 receptor after 120 mins by radiometric scintillation counting analysis
Histamine H4 receptor [17] = target: T2, Histamine H4 receptor; assay: Displacement of [3H]-histamine from recombinant human histamine H4 receptor expressed in CHO-K1 cell membranes measured after 30 mins by microbeta scintillation counting method; set-up: species or system Cell membrane
[18] = AUC (all) in ICR mouse at 50 mg/kg, po measured upto 24 hrs by LC-MS/MS analysis; format: ADME, organism-based; set-up: route oral, dose 50 mg/kg, time <=24; conditions: in vivo; outline: as §1
[19] = Protein binding in mouse plasma; format: ADME, cell-free; conditions: read-out: PPB (converted)
[20] = target: T3, Histamine H4 receptor (Mus musculus) (UniProt Q91ZY2); assay: Agonist activity at recombinant mouse histamine H4 receptor expressed in CHO-K1 cells assessed as stimulation of [35S]-GTPgammaS binding by scintillation proximity assay; format: functional, cell membranes; conditions: Cell membrane; outline: as §4
T3 sequence (whole entry): T1 sequence (Q91ZY2 whole entry)

Mus musculus [21] = assay: Anti-pruritus activity in oxazolone-induced Balb/c mouse model of atopic dermatitis assessed as reduction of scratching bouts at 50 mg/kg, po BID administered 30 mins prior to oxazolone challenge for 3 weeks and measured on day 25; format: functional, organism-based; outline: as §3
Mus musculus [22] = assay: Anti-pruritus activity in ICR mouse with histamine-induced itching assessed as reduction of scratching bouts at 50 mg/kg, po administered 30 mins prior to histamine challenge and measured upto 20 mins; format: functional; conditions: 50 min; outline: as §2
Mus musculus [23] = assay: Antiinflammatory activity in oxazolone-induced Balb/c mouse model of atopic dermatitis assessed as reduction of ear thickness at 50 mg/kg, po BID administered 30 mins prior to oxazolone challenge for 3 weeks and measured on day 27; format: functional, organism-based; outline: as §3

T2 sequence (Q9H3N8 whole entry): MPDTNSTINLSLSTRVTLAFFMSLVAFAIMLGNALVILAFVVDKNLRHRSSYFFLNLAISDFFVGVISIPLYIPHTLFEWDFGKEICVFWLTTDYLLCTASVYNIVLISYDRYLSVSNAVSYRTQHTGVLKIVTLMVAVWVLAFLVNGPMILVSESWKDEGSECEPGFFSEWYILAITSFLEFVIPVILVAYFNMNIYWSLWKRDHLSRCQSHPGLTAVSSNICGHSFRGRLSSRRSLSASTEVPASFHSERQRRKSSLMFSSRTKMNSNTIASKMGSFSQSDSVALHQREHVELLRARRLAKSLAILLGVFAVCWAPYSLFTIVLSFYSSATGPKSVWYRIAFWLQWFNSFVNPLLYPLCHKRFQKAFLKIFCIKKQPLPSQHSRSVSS
Histamine H1 receptor (Homo sapiens), sequence (P35367 whole entry): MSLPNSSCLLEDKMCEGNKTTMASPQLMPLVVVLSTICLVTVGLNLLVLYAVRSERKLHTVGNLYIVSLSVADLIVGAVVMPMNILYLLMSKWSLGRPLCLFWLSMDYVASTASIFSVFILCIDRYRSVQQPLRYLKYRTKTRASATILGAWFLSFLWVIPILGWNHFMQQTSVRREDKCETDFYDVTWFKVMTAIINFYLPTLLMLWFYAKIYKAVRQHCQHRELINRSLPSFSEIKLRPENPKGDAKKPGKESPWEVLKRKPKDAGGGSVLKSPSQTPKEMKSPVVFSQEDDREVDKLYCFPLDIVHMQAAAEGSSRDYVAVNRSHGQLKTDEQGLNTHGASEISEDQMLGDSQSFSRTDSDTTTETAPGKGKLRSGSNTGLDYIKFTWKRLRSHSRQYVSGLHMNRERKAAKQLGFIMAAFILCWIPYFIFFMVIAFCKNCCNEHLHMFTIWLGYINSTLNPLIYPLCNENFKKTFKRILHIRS
Histamine H2 receptor (Homo sapiens), sequence (P25021 whole entry): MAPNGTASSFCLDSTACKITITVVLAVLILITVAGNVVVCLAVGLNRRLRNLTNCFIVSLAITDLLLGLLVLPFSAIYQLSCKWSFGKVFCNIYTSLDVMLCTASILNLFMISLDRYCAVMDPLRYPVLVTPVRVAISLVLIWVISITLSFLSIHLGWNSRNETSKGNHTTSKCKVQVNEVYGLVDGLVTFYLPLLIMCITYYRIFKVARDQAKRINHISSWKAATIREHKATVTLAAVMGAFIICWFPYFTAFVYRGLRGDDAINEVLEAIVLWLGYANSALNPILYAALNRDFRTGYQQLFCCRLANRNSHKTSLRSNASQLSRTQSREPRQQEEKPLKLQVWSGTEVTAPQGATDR

CNC1CN(c2nc3ncc(Br)cc3n3nnnc23)C1
Activity (Mus musculus [1]): Active
Cmax [2]: 7690 ng/mL
fraction unbound [3]: 0.265
Activity (Mus musculus [4]): <=50%
Activity [5]: inactive
Activity (Mus musculus [6]): Active
Activity (Mus musculus [7]): Active
Tmax [8]: 30 min
Cmax [9]: 1820 ng/mL
IC50 (Histamine H4 receptor [10]): 290 nM
Cp(f) (Mus musculus [11]): 1.89 µM
IC50 (Histamine H4 receptor [12]): 690 nM
Cmax [13]: 180 ng/mL
IC50 (Histamine H4 receptor [14]): 28 nM
Activity (Mus musculus [15]): Active
Activity [16]: inactive
IC50 (Histamine H4 receptor [17]): 27 nM
AUC at 24 h [18]: 62600 ng·h/mL
fraction unbound [19]: 0.348
Activity [20]: inactive
Activity (Mus musculus [21]): Active
inhibition in vivo at 50 mg/kg (Mus musculus [22]): 100%
Activity (Mus musculus [23]): Active
